# Assay results published in ChEMBL document CHEMBL4041550, “Structure-Activity Relationship Study of QL47: A Broad-Spectrum Antiviral Agent” (ACS Med Chem Lett, 2017).
# Tests used:
# [1] = Cmax in Swiss albino mouse at 10 mg/kg, po by LC/MS/MS method; assay type: ADME, organism-based; design: dose 10 mg/kg, route oral; conditions: in vivo
# How it was run: (§1)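 Mouse pharmacokinetics after intravenous, oral or intraperitoneal dosing; plasma parameters derived were T1/2, Tmax, Cmax, AUClast, AUCinf, clearance, Vss and oral bioavailability F.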
# [2] = Cmax in Swiss albino mouse at 50 mg/kg, ip by LC/MS/MS method; assay type: ADME, organism-based; design: dose 50 mg/kg, route intraperitoneal; conditions: in vivo; how it was run: as §1
# [3] = target: Serine/threonine-protein kinase pim-2 (Homo sapiens, UniProt Q9P1W9); experiment: Inhibition of recombinant full length GST-tagged human PIM2 expressed in baculovirus expression system by Z'-Lyte assay
# Serine/threonine-protein kinase pim-2, sequence (Q9P1W9 whole entry): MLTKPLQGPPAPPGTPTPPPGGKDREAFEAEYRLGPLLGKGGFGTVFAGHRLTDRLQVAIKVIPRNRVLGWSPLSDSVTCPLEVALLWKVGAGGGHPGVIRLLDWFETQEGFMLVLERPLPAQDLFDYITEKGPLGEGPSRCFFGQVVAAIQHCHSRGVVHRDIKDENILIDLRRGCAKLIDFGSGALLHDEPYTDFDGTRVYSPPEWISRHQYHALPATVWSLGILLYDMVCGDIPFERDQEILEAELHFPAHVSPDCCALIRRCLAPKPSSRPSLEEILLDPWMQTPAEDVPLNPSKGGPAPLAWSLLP
# How it was run: (§2)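 IC50 against PIM1, PIM2, BTK and BMX determined with Z′-Lyte kinase activity assays.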
# [4] = Tmax in Swiss albino mouse at 50 mg/kg, ip by LC/MS/MS method; assay type: ADME, organism-based; conditions: in vivo; how it was run: as §1
# [5] = tested on: dengue virus type 2; experiment: Antiviral activity against Dengue virus serotype 2 replicon harboring GVD mutant infected in HuH7 cells assessed as reduction in viral RNA translation at 2 uM measured at 6 hrs post infection by luciferase reporter gene assay relative to control; assay type: functional; design: scale not given: the % may be the effect or the level left
# How it was run: (§3)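 Huh7 cells transfected with in vitro-transcribed nonreplicative DENV2(GVD) reporter replicon RNA, then treated immediately with compound at 2 or 10 μM. Intracellular firefly luciferase activity read 6 h post-transfection as a measure of RNA translation and expressed relative to DMSO-treated samples. Mean ± SD of experimental duplicates, n = 3 repeats.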
# [6] = Cytotoxicity against human HuH7 cells measured after 24 hrs by CellTiter-Glo luminescent cell viability assay; assay type: cell-based, Huh-7
# How it was run: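 DENV2-infected Huh7 cells treated across a concentration range; cell viability read 24 h later. CC50 (50% cytotoxicity) derived by non-linear regression; mean ± SD of experimental duplicates, n ≥ 2 repeats.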
# [7] = Half life in Swiss albino mouse at 10 mg/kg, po by LC/MS/MS method; assay type: ADME, organism-based; conditions: in vivo; how it was run: as §1
# [8] = target: T1, Discoidin domain-containing receptor 2 (Homo sapiens, UniProt Q16832); experiment: Inhibition of GST-tagged human DDR2 cytoplasmic domain (427 to 855 residues) expressed in baculovirus expression system by LanthaScreen assay
# T1 sequence (Q16832 whole entry): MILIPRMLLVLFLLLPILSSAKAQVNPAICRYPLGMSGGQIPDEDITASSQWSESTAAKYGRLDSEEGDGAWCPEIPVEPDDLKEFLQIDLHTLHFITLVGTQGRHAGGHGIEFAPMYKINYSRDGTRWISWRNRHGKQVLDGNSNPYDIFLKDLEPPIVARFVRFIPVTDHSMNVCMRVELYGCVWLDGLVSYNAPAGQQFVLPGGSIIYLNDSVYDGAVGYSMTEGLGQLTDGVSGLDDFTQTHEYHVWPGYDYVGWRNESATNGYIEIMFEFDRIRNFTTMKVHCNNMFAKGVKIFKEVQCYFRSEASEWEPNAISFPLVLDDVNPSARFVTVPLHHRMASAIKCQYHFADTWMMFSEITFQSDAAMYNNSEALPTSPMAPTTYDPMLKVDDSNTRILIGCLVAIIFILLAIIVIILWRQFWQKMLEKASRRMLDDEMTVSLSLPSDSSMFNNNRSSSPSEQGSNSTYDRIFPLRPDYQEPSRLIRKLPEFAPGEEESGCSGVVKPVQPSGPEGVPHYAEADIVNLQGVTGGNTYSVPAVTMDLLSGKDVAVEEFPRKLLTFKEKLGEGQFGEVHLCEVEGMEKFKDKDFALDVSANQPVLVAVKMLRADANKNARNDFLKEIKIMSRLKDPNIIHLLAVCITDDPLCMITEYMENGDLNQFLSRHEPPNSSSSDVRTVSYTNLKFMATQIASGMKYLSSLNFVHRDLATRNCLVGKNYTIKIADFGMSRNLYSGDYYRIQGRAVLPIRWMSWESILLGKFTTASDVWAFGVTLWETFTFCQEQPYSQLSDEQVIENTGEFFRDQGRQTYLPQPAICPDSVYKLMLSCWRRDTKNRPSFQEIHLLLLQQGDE
# How it was run: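 IC50 against DDR1 and DDR2 determined with LanthaScreen binding assays.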
# [9] = target: Tyrosine-protein kinase BTK (Homo sapiens, UniProt Q06187); experiment: Inhibition of recombinant full length His-tagged human BTK cytoplasmic domain expressed in baculovirus expression system by Z'-Lyte assay; how it was run: as §2
# Tyrosine-protein kinase BTK, sequence (Q06187 whole entry, the tested form may be a part): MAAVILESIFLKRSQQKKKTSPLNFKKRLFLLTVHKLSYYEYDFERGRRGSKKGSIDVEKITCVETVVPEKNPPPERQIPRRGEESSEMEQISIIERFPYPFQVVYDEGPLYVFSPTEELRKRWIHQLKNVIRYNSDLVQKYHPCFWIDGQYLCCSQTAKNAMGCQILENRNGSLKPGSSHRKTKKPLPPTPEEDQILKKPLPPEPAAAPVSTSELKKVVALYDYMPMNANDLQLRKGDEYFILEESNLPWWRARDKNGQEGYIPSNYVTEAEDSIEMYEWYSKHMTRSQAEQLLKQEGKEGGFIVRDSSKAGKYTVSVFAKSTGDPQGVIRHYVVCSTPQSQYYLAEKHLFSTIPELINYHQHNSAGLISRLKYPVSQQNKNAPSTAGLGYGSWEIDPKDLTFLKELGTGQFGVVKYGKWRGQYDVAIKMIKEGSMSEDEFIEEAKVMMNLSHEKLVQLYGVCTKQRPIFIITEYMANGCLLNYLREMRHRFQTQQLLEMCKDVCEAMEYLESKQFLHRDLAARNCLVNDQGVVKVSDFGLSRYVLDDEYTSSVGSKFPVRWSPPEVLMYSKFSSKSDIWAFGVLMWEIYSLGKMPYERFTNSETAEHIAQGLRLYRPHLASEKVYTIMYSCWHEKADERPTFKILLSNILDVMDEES
# [10] = AUC (infinity) in Swiss albino mouse at 10 mg/kg, ip by LC/MS/MS method; assay type: ADME, organism-based; design: dose 10 mg/kg, route intraperitoneal, time infinity; conditions: in vivo
# [11] = tested on: dengue virus type 2; experiment: Antiviral activity against Dengue virus serotype 2 replicon harboring GVD mutant infected in HuH7 cells assessed as reduction in viral RNA translation at 10 uM measured at 6 hrs post infection by luciferase reporter gene assay relative to control; assay type: functional; design: scale not given: the % may be the effect or the level left; how it was run: as §3
# [12] = AUC (infinity) in Swiss albino mouse at 10 mg/kg, po by LC/MS/MS method; assay type: ADME, organism-based; design: dose 10 mg/kg, route oral, time infinity; conditions: in vivo
# [13] = AUClast in Swiss albino mouse at 10 mg/kg, po by LC/MS/MS method; assay type: ADME, organism-based; design: dose 10 mg/kg, time 0 - last, route oral; conditions: in vivo
# [14] = Volume of distribution at steady state in Swiss albino mouse at 2 mg/kg, iv by LC/MS/MS method; assay type: ADME, organism-based; conditions: in vivo, read-out: Vdss; how it was run: as §1
# [15] = Cmax in Swiss albino mouse at 2 mg/kg, iv by LC/MS/MS method; assay type: ADME, organism-based; design: dose 2 mg/kg, route intravenous; conditions: in vivo; how it was run: as §1
# [16] = AUClast in Swiss albino mouse at 2 mg/kg, iv by LC/MS/MS method; assay type: ADME, organism-based; design: dose 2 mg/kg, route intravenous, time 0 - last; conditions: in vivo
# [17] = tested on: dengue virus type 2; experiment: Antiviral activity against Dengue virus serotype 2 strain New Guinea C infected in HuH7 cells assessed as reduction in log-fold change by measuring focus forming unit at 2 uM measured at 24 hrs post infection by focus forming assay relative to control; assay type: functional, Thailand/NGS-C/1944
# How it was run: (§4)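 DENV2-infected Huh7 cells treated with compound at 2 or 10 μM. Infectious virus secreted into culture supernatants at 24 h post-infection/treatment was titred by focus-forming assay. Result expressed as log-fold change relative to DMSO treatment.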
# [18] = tested on: dengue virus type 2; experiment: Antiviral activity against Dengue virus serotype 2 strain New Guinea C infected in HuH7 cells measured at 24 hrs post infection by focus forming assay; assay type: functional; conditions: Thailand/NGS-C/1944, Huh-7, 24 h
# How it was run: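 Huh7 cells infected with DENV2, then treated with a range of compound concentrations. Viral yield measured 24 h later by titration of infectious particles in supernatants; in parallel, cell viability measured. IC90 (1-log10 reduction in infectious progeny) and CC50 derived by non-linear regression. Mean ± SD of experimental duplicates, n ≥ 2 repeats.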
# [19] = AUClast in Swiss albino mouse at 10 mg/kg, ip by LC/MS/MS method; assay type: ADME, organism-based; design: dose 10 mg/kg, route intraperitoneal, time 0 - last; conditions: in vivo
# [20] = AUC (infinity) in Swiss albino mouse at 2 mg/kg, iv by LC/MS/MS method; assay type: ADME, organism-based; design: dose 2 mg/kg, route intravenous, time infinity; conditions: in vivo
# [21] = Oral bioavailability in Swiss albino mouse at 10 mg/kg by LC/MS/MS method; assay type: ADME, organism-based; conditions: in vivo; how it was run: as §1
# [22] = Cmax in Swiss albino mouse at 10 mg/kg, ip by LC/MS/MS method; assay type: ADME, organism-based; design: dose 10 mg/kg, route intraperitoneal; conditions: in vivo; how it was run: as §1
# [23] = Clearance in Swiss albino mouse at 2 mg/kg, iv by LC/MS/MS method; assay type: ADME, organism-based; conditions: in vivo; how it was run: as §1
# [24] = tested on: dengue virus type 2; experiment: Antiviral activity against Dengue virus serotype 2 strain New Guinea C infected in HuH7 cells assessed as reduction in log-fold change by measuring focus forming unit at 10 uM measured at 24 hrs post infection by focus forming assay relative to control; assay type: functional, Thailand/NGS-C/1944; how it was run: as §4
# [25] = Half life in Swiss albino mouse at 2 mg/kg, iv by LC/MS/MS method; assay type: ADME, organism-based; conditions: in vivo; how it was run: as §1
smiles,measurement,setting,value
Cc1ccc(-n2c(=O)ccc3ccc4ccc(-c5cnn(C)c5)cc4c32)cc1NC(=O)/C=C/CN(C)C,Cmax,[1],40.4 ng/mL
same,Cmax,[2],4510 ng/mL
same,IC50,[3],> 10 µM
same,Tmax,[4],4.8 min
same,Activity,[5],65%
same,CC50 at 24 h,[6],12 to 20 µM
same,half-life,[7],1.53 h
same,IC50,[8],> 10 µM
same,IC50,[9],0.911 µM
same,AUC(0-inf),[10],1210 ng·h/mL
same,Activity,[11],95%
same,AUC(0-inf),[12],118 ng·h/mL
same,AUC(0-t),[13],95.4 ng·h/mL
same,Vd,[14],9.58 L/kg
same,Cmax,[15],462 ng/mL
same,AUC(0-t),[16],161 ng·h/mL
same,Activity,[17],4 log10FFU/ml
same,IC90,[18],0.555 µM
same,AUC(0-t),[19],1110 ng·h/mL
same,AUC(0-inf),[20],167 ng·h/mL
same,bioavailability,[21],12%
same,Cmax,[22],787 ng/mL
same,clearance,[23],199 mL/min/kg
same,Activity,[24],4 log10FFU/ml
same,half-life,[25],1.07 h
